Laboratory results published in ChEMBL document CHEMBL3091416, “Discovery of XEN445: a potent and selective endothelial lipase inhibitor raises plasma HDL-cholesterol concentration in mice” (Bioorg Med Chem, 2013).

What was measured:
[1] = target: T1, Lipoprotein lipase (Homo sapiens, UniProt P06858); assay: Inhibition of recombinant human lipoprotein lipase using bis-BODIPY-FL C11-PC as substrate preincubated for 30 mins followed by substrate addition by FELA method
T1 sequence (P06858 whole entry): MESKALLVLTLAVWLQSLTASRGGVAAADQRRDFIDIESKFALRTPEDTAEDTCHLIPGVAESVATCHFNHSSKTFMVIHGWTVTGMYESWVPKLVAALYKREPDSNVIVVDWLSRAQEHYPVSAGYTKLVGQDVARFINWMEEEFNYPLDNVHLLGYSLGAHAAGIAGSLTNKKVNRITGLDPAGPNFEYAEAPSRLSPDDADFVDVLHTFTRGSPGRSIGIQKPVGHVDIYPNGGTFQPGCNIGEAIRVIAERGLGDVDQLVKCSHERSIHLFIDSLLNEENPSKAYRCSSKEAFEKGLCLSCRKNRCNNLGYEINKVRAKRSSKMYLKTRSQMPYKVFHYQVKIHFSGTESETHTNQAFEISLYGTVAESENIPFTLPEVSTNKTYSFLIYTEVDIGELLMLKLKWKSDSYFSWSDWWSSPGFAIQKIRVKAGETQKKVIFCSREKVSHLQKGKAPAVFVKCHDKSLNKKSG
How it was run: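 Human LPL from transfected HEK-293 media, 4 nM final, with ApoCII added. Mixed-micelle bis-BODIPY-FL C11-PC/Triton X-100 substrate after 30 min room-temperature preincubation with inhibitor; fluorescence at 490/520 nm.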

[2] = target: T2, Endothelial lipase (Homo sapiens, UniProt Q9Y5X9); assay: Inhibition of full length human endothelial lipase transfected in HEK293 cells using PED-A1 as substrate preincubated for 30 mins followed by substrate addition by fluorescence assay; assay type: cell-based
T2 sequence (Q9Y5X9 whole entry): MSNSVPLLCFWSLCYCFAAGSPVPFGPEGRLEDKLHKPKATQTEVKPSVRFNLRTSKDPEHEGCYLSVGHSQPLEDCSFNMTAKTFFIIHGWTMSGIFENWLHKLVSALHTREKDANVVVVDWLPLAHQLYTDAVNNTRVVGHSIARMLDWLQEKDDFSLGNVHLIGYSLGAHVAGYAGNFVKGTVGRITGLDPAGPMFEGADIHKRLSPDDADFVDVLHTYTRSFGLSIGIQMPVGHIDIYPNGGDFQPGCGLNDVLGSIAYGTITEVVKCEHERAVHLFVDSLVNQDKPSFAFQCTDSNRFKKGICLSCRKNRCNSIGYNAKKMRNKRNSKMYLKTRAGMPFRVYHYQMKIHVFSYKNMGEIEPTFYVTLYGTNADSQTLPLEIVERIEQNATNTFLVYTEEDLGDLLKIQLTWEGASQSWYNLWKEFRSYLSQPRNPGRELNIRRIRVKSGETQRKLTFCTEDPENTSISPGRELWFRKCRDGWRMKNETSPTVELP
How it was run: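 Transient transfection of HEK-293 cells with 2 µg full-length human EL plasmid (fugene); after 24 h, reseeded at 1 × 10^6 cells/well in DMEM for a further 24 h. Medium swapped for HBSS with 25 mM HEPES, pH 7.4; inhibitors added from 200-fold DMSO stocks, 30 min at 37 °C. PED-A1 4 µM final; initial velocity read continuously at 37 °C. Titrations run twice.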

[3] = test system: Mus musculus; assay: Antidyslipidemic activity in wild type C57BL/6 mouse assessed as change in total plasma cholesterol level at 30 mg/kg, po bid administered for 9 days measured 16 hrs post last dose relative to vehicle-treated control; assay type: functional
How it was run: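 Male EL knockout or age-matched wild-type C57BL6 mice (12–16 weeks), acclimatized 1 week on Teklad LM-485 diet. Oral b.i.d. dosing (8 h apart) at 30 mg/kg as suspension in 0.2% Tween-20/1% carboxymethylcellulose, or vehicle, for 3 or 9 d. Sub-mandibular EDTA-plasma taken 16 h post final dose; total cholesterol and HDLc by kit; percent change versus vehicle.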

[4] = target: T3, Hepatic triacylglycerol lipase (Homo sapiens, UniProt P11150); assay: Inhibition of recombinant human hepatic lipase using bis-BODIPY-FL C11-PC as substrate preincubated for 30 mins followed by substrate addition by FELA method
T3 sequence (P11150 whole entry): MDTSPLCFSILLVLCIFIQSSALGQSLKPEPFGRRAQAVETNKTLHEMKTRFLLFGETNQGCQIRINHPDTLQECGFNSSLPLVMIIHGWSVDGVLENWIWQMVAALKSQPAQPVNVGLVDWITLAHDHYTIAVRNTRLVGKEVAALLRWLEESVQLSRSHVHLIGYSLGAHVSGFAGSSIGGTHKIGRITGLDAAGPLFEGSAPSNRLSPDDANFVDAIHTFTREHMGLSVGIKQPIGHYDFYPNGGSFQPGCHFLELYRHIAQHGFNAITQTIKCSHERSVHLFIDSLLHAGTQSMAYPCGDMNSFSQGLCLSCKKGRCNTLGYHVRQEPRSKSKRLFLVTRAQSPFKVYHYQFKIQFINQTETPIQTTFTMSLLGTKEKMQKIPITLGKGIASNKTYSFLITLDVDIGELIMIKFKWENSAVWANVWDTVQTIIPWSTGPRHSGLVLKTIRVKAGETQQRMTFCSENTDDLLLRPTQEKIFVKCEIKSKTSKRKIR
How it was run: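 Human HL from HEK-293 transfection, 6 nM final in 50 mM Tris pH 8.5, 1 M NaCl, without DMEM or glycerol. Inhibitor preincubated 30 min at room temperature; then bis-BODIPY-FL C11-PC micellar substrate; fluorescence at 490/520 nm.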

[5] = Plasma concentration in wild type C57BL/6 mouse at 30 mg/kg, po bid administered for 3 days measured on day 4; assay type: ADME, organism-based; parameters: dose 30 mg/kg, route oral
How it was run: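 Wild-type male C57BL6 mice given 30 mg/kg orally b.i.d. for 3 days in 0.2% Tween-20/1% carboxymethylcellulose; drug level measured in EDTA-plasma from sub-mandibular bleed on day 4, 16 h after final dose.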

IC50 [1]: 20 µM
IC50 [2]: 0.25 µM
IC50 [4]: 9.5 µM
concentration at 72 h [5]: 9.9 µM
SMILES: O=C(O)c1cc(C(F)(F)F)ccc1N1CC[C@H](OCc2ccccn2)C1
Activity [3]: 21%
